PMC3949125 (Proteins, 2013)

Assays:
[1] = molecular target: human BCL2 (residues 1–218) (Homo sapiens, UniProt P10415); test: Isothermal titration calorimetry of BECN1 BH3D-derived peptides binding to BCL2; details: ITC, 25°C, pH 7.5
Outline: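 Soluble human BCL2 (1–218, C-terminal transmembrane helix removed) and synthetic BH3D-derived peptides (HPLC-purified >95%, mass confirmed by electrospray MS) were co-dialysed against 50 mM HEPES pH 7.5, 150 mM NaCl, 2 mM β-mercaptoethanol. BCL2 sat in the cell and peptide was titrated in at 25°C over 25 injections. Kd came from fitting an independent binding model.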

[2] = molecular target: Soluble human BCL2 (residues 1-218), lacking the C-terminal transmembrane helix (human, UniProt P10415 1-218); test: ITC
Sequence of Soluble human BCL2 (residues 1-218), lacking the C-terminal transmembrane helix (P10415 1-218): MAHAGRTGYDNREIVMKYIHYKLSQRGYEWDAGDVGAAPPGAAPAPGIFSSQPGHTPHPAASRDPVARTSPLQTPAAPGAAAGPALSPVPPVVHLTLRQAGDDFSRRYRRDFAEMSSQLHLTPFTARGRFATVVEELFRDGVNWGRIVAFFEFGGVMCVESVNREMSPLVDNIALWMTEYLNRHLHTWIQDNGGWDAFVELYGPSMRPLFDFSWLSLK

Sequence of human BCL2 (residues 1–218) (P10415 1-218): as above

Molecule | Binding to BCL2 (in words) [1] | dH [2] | further results
G120E+D121A: BECN1 BH3D-derived peptide with double G120E+D121A substitution (DS) (DGGTMENLSRRLKVTEALFDIMSGQT) | abolished |  | Binding to BCL2 (in words) ([1]; listed as DS BH3D): does not bind
DGGTMENLSRRLKVTGDLFDIMSGQT [human BECN1 BH3D peptide (residues 105-130)] |  | -4.25 ± 1.55 kcal/mol | Kd [2]: 10.4 ± 3.5 µM
DGGTMENLSRRLQVTGDLFDIMSGQT (peptide, UniProt Q14457 105-130, looked up) [K117Q BECN1 BH3D peptide] |  | -5.11 ± 1.1 kcal/mol | 
DGGTAENLSRRLKVTGDLFDIMSGQT (peptide, UniProt Q14457 105-130, looked up) [M109A BECN1 BH3D peptide] |  | -3.78 ± 0.693 kcal/mol | 

Continued, in another order:

Binding to BCL2 (in words) [1] | dH [2] | Molecule | further results
abolished |  | F123A: BECN1 BH3D-derived peptide with Ala substitution of F123 (DGGTMENLSRRLKVTGDLADIMSGQT) [Mutant F123A] | 
abolished |  | L112A: BECN1 BH3D-derived peptide with Ala substitution of L112 (DGGTMENASRRLKVTGDLFDIMSGQT) [Mutant L112A] | 
abolished |  | L116A: BECN1 BH3D-derived peptide with Ala substitution of L116 (DGGTMENLSRRAKVTGDLFDIMSGQT) [Mutant L116A] | 
